{"source": "ChEMBL document CHEMBL5032515", "about": "“Dual Role of Phenyl Amides from Hempseed on BACE 1, PPARγ, and PGC-1α in N2a-APP Cells” (J Nat Prod, 2021)", "key": {"[1]": {"experiment": "Permeability of compound assessed as retention time by PAMPA-BBB assay", "type": "ADME", "in_short": "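Qualitative PAMPA-BBB. The donor solution was 200 μg/mL (final) in 0.01 M PBS pH 7.4, made from a stock in 50% EtOH. The filter was coated with brain polar lipid plus cholesterol in n-dodecane, and the acceptor held PBS. Plates were incubated 4 h at 37 °C. Donor and acceptor solutions were analysed by UHPLC-UV (200–400 nm) in triplicate, and compounds were identified by retention time.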"}, "[2]": {"tested_on": "N2a", "experiment": "Cytotoxicity against mouse N2a-APP cells assessed as cell viability at 0.03 to 0.08 uM measured after 24 hrs by MTT assay", "type": "functional, cell-based", "details": "dose 0.03-0.08 µM", "in_short": "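N2a-APP cells were seeded at 1 × 10^4 cells/well and exposed for 24 h to 0.03–0.08 μM, with medium-alone controls. MTT (1 mg/mL) was added for 2 h at 37 °C and the formazan was dissolved in DMSO. Absorbance was read at 570 nm, corrected at 650 nm. Survival is given as % of untreated cells; mean ± SD, one-way ANOVA.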"}, "[3]": {"tested_on": "N2a", "experiment": "Antialzheimer activity in mouse N2a-APP cells assessed as reduction of BACE-1 expression at 0.03 to 0.08 uM measured after 24 hrs by RT-qPCR method", "type": "functional, cell-based", "details": "dose 0.03-0.08 µM", "in_short": "(§1)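 Mutant APP-overexpressing N2a cells were grown in DMEM with 10% FBS and L-glutamine at 37 °C in 5% CO2. They were seeded in six-well plates at 5 × 10^5/mL (24 h) or 5 × 10^5/2 mL (48 h) and treated at 0.03–0.08 μM. Controls were pioglitazone 14 μM and medium alone. SYBR green qPCR used 20 ng cDNA, GAPDH/18S references and triplicate reactions; 2^−ΔΔCt; mean ± SD, n = 3.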"}, "[4]": {"tested_on": "N2a", "experiment": "Antialzheimer activity in mouse N2a-APP cells assessed as reduction of BACE-1 expression at 0.03 to 0.08 uM measured after 48 hrs by RT-qPCR method", "type": "functional, cell-based", "details": "dose 0.03-0.08 µM", "in_short": "as §1"}, "[5]": {"tested_on": "N2a", "experiment": "Antialzheimer activity in mouse N2a-APP cells assessed as increase of […] expression at 0.03 to 0.08 uM measured after 24 hrs by RT-qPCR method", "type": "functional, cell-based", "details": "dose 0.03-0.08 µM", "in_short": "as §1"}, "[6]": {"tested_on": "N2a", "experiment": "Antialzheimer activity in mouse N2a-APP cells assessed as increase of […] expression at 0.03 to 0.08 uM measured after 48 hrs by RT-qPCR method", "type": "functional, cell-based", "details": "dose 0.03-0.08 µM", "in_short": "as §1"}, "[7]": {"tested_on": "N2a", "experiment": "Antialzheimer activity in mouse N2a-APP cells assessed as up-regulation of PGC-1alpha expression at 0.03 to 0.08 uM measured after 24 to 48 hrs by RT-qPCR method", "type": "functional, cell-based", "details": "dose 0.03-0.08 µM, time 24-48 hrs", "in_short": "as §1"}, "[8]": {"tested_on": "N2a", "experiment": "Cytotoxicity against mouse N2a-APP cells assessed as cell viability at 0.03 to 0.08 uM measured after 24 hrs by MTT assay", "details": "dose 0.03-0.08 µM"}, "[9]": {"tested_on": "N2a", "experiment": "Antialzheimer activity in mouse N2a-APP cells assessed as effect on […] expression at 0.03 to 0.08 uM measured after 24 to 48 hrs by RT-qPCR method", "type": "functional, cell-based", "details": "dose 0.03-0.08 µM, time 24-48 hrs", "in_short": "as §1"}}, "note": "Active and inactive are the calls of the source. The calls are words filed in the database; no cut-off is given here.", "data": [{"smiles": "O=C(NCCc1ccc(O)cc1)c1cc2cc(O)c(O)cc2c(-c2ccc(O)c(O)c2)c1C(=O)NCCc1ccc(O)cc1", "values": [{"measurement": "Retention_time", "setting": "[1]", "value": 28.07, "unit": "min"}]}, {"smiles": "O=C(/C=C/c1ccc(O)c(O)c1)NCCc1ccc(O)cc1", "values": [{"measurement": "Retention_time", "setting": "[1]", "value": 24.08, "unit": "min"}, {"measurement": "Activity", "setting": "[2]", "value": "inactive"}, {"measurement": "Activity", "setting": "[3]", "value": "Active"}, {"measurement": "Activity", "setting": "[4]", "value": "Active"}, {"measurement": "Activity", "setting": "[5]", "value": "Active"}, {"measurement": "Activity", "setting": "[6]", "value": "Active"}, {"measurement": "Activity", "setting": "[7]", "value": "Active"}, {"measurement": "Activity", "setting": "[8]", "value": "inactive"}]}, {"smiles": "O=C(/C=C/c1ccc(O)cc1)NCCc1ccc(O)cc1", "note": "[N-P-COUMAROYL TYRAMINE]", "values": [{"measurement": "Retention_time", "setting": "[1]", "value": 27.32, "unit": "min"}, {"measurement": "Activity", "setting": "[2]", "value": "inactive"}, {"measurement": "Activity", "setting": "[9]", "value": "inactive"}, {"measurement": "Activity", "setting": "[8]", "value": "inactive"}]}, {"smiles": "COc1cc(/C=C/C(=O)NCCc2ccc(O)cc2)ccc1O", "note": "[N-TRANS-FERULOYL TYRAMINE]", "values": [{"measurement": "Retention_time", "setting": "[1]", "value": 28.42, "unit": "min"}]}]}
